This is a sample that favours compounds with a hit; in the whole collection about 5.9% have one here.
IDH1 mut inh: blocks human IDH1 R132H reductase activity. 0.18% of 70,000 active. AID 624101. diaphorase/resazurin fluorescence, 60 min. O75874. inhibition, % at 10 µM; in the data active = inhibition above about 34%; inconclusive = no clear call, values can overlap the other calls; inactive = below about 11%;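 note: 0% = DMSO and 100% = no enzyme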
Target sequence (O75874 whole entry R132H): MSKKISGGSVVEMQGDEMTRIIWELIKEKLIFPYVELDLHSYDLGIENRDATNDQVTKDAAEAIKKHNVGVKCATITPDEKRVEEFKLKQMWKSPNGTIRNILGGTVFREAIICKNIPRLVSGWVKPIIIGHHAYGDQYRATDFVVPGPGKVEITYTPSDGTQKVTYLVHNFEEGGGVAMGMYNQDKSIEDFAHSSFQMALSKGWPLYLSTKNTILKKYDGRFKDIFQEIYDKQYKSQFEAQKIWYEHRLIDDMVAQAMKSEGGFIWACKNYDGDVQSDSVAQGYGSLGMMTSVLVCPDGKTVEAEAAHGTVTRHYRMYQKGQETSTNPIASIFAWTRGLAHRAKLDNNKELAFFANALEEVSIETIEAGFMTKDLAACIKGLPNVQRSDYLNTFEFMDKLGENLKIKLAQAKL
Pf Dd2 inh: P. falciparum Dd2 growth inhibition | SYBR Green, 72 h; active compounds read low | activity change, % at 10 µM | 2.3% of 94,000 active; in the data active = activity change below about -80%; inconclusive = no clear call, values can overlap the other calls
GASC1 inh: blocks human GASC-1 (KDM4C) demethylase activity; 0.15% of 96,000 active; inhibition, % at 12.5 µM; GST-KDM4C 2-372, H3K9me3 peptide, LANCE TR-FRET; Q9H3R0;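 active = mean replicate inhibition above about 25%, with at least 55% of replicates also reaching it, limit read from the data, passing the limit was not always enough; inconclusive = only one of those two conditions met; inactive = neither condition met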
Target sequence (Q9H3R0 2-372 limits assumed): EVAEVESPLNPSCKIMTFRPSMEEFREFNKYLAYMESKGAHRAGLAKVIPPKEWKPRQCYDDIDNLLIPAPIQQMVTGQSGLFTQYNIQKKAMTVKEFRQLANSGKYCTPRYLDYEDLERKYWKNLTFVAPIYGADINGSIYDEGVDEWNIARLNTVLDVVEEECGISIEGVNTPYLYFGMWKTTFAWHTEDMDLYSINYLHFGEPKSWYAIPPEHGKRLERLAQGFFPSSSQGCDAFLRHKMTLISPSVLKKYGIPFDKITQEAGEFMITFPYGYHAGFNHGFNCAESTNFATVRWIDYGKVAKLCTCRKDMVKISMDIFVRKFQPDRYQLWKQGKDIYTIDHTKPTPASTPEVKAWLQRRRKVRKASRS
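Test system: N-terminal GST-fused human GASC-1 (KDM4C) fragment, residues 2-372; quantity: GASC-1 enzyme at 10 nM final in reaction; dosing: single dose; schedule: 30 min demethylation and 1 h detection at room temperature; signal: LANCE TR-FRET, excitation 340 nm, emissions 618 and 671 nm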
T cruzi growth-1: T. cruzi proliferation inhibition. AID 624255. 5.9% of 77,000 active. inhibition, % at 8.34 µM. T. cruzi beta-gal in NIH3T3, GalScreen luminescence, 90 h;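 active = mean inhibition above about 93%, with at least 55% of replicates each passing it, limit read from the data, passing the limit was not always enough; inconclusive = only one of those two conditions holds; inactive = neither condition holds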
T cruzi growth-2: blocks T. cruzi growth in NIH3T3 host cells; shares compounds with T cruzi growth-1; inhibition, % at 8.35 µM; T. cruzi beta-gal in NIH3T3, GalScreen luminescence, 90 h; 72% of 5,600 active;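 active = mean replicate inhibition above about 95% and at least 55% of replicates individually reaching it, limit read from the data; inconclusive = only one of the two criteria is met; inactive = neither criterion is met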
T cruzi growth-3: inhibitors of T. cruzi proliferation. T. cruzi beta-gal in NIH3T3, GalScreen luminescence, 90 h. shares compounds with T cruzi growth-1. inhibition, % at 2.09 µM. 21% of 5,600 active;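 active = mean inhibition above about 95%, with at least 55% of replicates also reaching it, limit read from the data; inconclusive = meets just one of the two conditions; inactive = meets neither condition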;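 note: plate controls were neutral control median for no effect and positive control median for full effect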
NIH3T3 tox: kills mouse NIH/3T3 fibroblasts. 14% of 5,600 active. cytotoxicity (signal decrease), % at 8.35 µM. NIH/3T3 viability, CellTiter-Glo ATP luminescence, 90 h. shares compounds with T cruzi growth-1;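 active = mean signal decrease across replicates above about 35% based on untreated-well scatter, with enough replicates individually passing, limit read from the data; inconclusive = no rule stated though some were filed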;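 note: 0% = median of neutral control wells and 100% = median of positive control wells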
NIH3T3 tox 2: cytotoxicity in mouse NIH/3T3 fibroblasts | NIH/3T3 viability, CellTiter-Glo ATP luminescence, 90 h | shares compounds with T cruzi growth-1 | AID 651744 | inhibition, % at 24.9 µM | 56% of 5,600 active;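 active = mean loss of cell viability signal at or above a set limit, and enough replicates individually reaching it; inconclusive = meets only the mean limit or only the replicate share; inactive = meets neither condition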;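 note: 0% = median of neutral control wells and 100% = median of positive control wells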
* hit, by the source's call; ? = inconclusive; . = no result given.

SMILES | IDH1 mut inh | Pf Dd2 inh | GASC1 inh | T cruzi growth-1 | T cruzi growth-2 | T cruzi growth-3 | NIH3T3 tox | NIH3T3 tox 2
Cc1c(Cl)cccc1NC(=O)Cn1cc(C(=O)c2ccccc2)c2ccccc21 | -0.4 | . | . | . | . | . | . | .
COc1cccc(CN2CCCCN3[C@H](CO)[C@@H](c4ccc(C#Cc5cccnc5)cc4)[C@@H]3C2)c1 | . | -77.4 | -0.1 | 116.3* | 104.2* | 61.9 | 18.5 | 104.5*
Cc1ccc(S(=O)(=O)N(C)c2ccc(C(=O)Nc3cccc(N(C)S(C)(=O)=O)c3)cc2)cc1 | -0.3 | . | . | . | . | . | . | .
C[C@H]1CN([C@@H](C)CO)C(=O)c2cc(/C=C/c3ccccc3)cnc2O[C@@H]1CN(C)C(=O)C1CCCCC1 | . | -88.4* | 0.3 | 99.2* | 100.8* | 60.9 | 9.3 | ?
COc1cc(CN2C[C@@H]3N[C@H](C2)C3c2ccc(-c3cccc(OC)c3)cc2)cc(OC)c1 (stereo partly specified) | . | -75.1 | 0.1 | . | . | . | . | .
COc1ccc(I)cc1C(Nc1cc(C)ccn1)c1ccc2cccnc2c1O (stereo unspecified) | 0.0 | . | . | . | . | . | . | .
C[C@H]1CN([C@@H](C)CO)S(=O)(=O)c2ccc(C#Cc3ccc(F)cc3)cc2O[C@@H]1CN(C)S(=O)(=O)c1cn(C)cn1 | -0.4 | -63.4 | . | 122.0* | 102.9* | 100.9* | 46.5* | 49.4*
CSc1ccccc1NC(=O)Cn1ccc([N+](=O)[O-])n1 | 0.0 | . | . | . | . | . | . | .
O=S(=O)(c1ccccc1)N1CCCCN2[C@H](CO)[C@H](c3ccc(-c4ccccc4F)cc3)[C@@H]2C1 | . | 20.1 | 0.9 | 102.6* | 105.6* | 83.6 | -9.2 | 42.0*
COc1ccc(NC(=O)Nc2ccc3c(c2)C(=O)N([C@@H](C)CO)C[C@H](C)[C@@H](CN(C)S(=O)(=O)c2ccc(F)cc2)OCCCC[C@@H](C)O3)cc1 | . | ? | -0.6 | 74.4 | . | . | . | .
COc1ccc(NC(=O)N(C)C[C@@H]2Oc3cc(C#CCC(C)C)ccc3S(=O)(=O)N([C@@H](C)CO)C[C@@H]2C)cc1 | -0.2 | -50.0 | -1.2 | 98.6* | 105.6* | 111.2* | -10.7 | 95.9*
C[C@H](CO)N1C[C@H](C)[C@@H](CN(C)C(=O)C2CCCCC2)Oc2ncc(/C=C/c3ccccc3)cc2C1=O | 0.1 | -88.7* | -2.7 | 113.2* | 111.6* | 67.7 | -40.8 | 1.3
COCC#Cc1ccc([C@H]2[C@H](CO)N3CCCCN(Cc4cncnc4)C[C@@H]23)cc1 | . | 14.8 | -1.2 | 114.6* | 98.4* | 48.1 | -11.2 | -8.7
C[C@@H]1CCCCO[C@@H](CN(C)Cc2ccc(C(F)(F)F)cc2)[C@H](C)CN([C@H](C)CO)C(=O)c2cc(N(C)C)ccc2O1 | . | -7.6 | 2.3 | ? | 104.9* | 91.3 | 3.8 | 59.5*
Cc1ccc(S(=O)(=O)N(C)C[C@@H]2Oc3cc(-c4cccc(F)c4)ccc3S(=O)(=O)N([C@@H](C)CO)C[C@H]2C)cc1 | -2.7 | -70.2 | -3.7 | 123.6* | 101.8* | 107.0* | 47.8* | 55.2*
COc1ccc(-c2nnn(CC(=O)Nc3ccc(OC)cc3OC)n2)cc1 | 9.1 | . | . | . | . | . | . | .
O=C(/C=C/c1ccc(OCCCCc2ccccc2)cc1)NO | 0.4 | . | . | . | . | . | . | .
C/C=C/c1ccc2c(c1)O[C@@H](CN(C)Cc1ccncc1)[C@H](C)CN([C@H](C)CO)S2(=O)=O | 43.1* | -55.4 | 17.0 | 102.4* | 98.8* | 103.6* | ? | 69.0*
CNC[C@H]1Oc2cc(C#CCC3CCCC3)ccc2S(=O)(=O)N([C@H](C)CO)C[C@H]1C | 0.1 | -68.5 | -3.0 | ? | 97.9* | 79.0 | ? | 106.4*
C[C@@H]1CCCCO[C@H](CN(C)C(=O)c2ccccc2)[C@H](C)CN([C@@H](C)CO)C(=O)c2cc(NC(=O)Nc3ccc(C(F)(F)F)cc3)ccc2O1 | . | -61.5 | -0.5 | ? | 101.0* | 111.6* | 20.1 | 48.5*
COc1cccc(NC(=O)CSC2CC(=O)N(c3cc(C)cc(C)c3)C2=O)c1 (stereo unspecified) | -0.3 | . | . | . | . | . | . | .
Cc1nnc(SCC(=O)Nc2ccc(F)c(F)c2F)s1 | -0.1 | . | . | . | . | . | . | .
CN1C(=O)c2cc(NC(=O)Cc3cccs3)ccc2OC[C@H]2O[C@@H](CC(=O)N[C@H]3CCN(Cc4ccccc4)C3)CC[C@@H]21 | . | . | 1.5 | 52.0 | . | . | . | .
CC(C)CC#Cc1ccc2c(c1)O[C@H](CN(C)C(=O)c1ccccc1)[C@@H](C)CN([C@H](C)CO)S2(=O)=O | 1.8 | -57.5 | -2.4 | . | . | . | . | .
COc1ccc(NC(=O)Nc2ccc3c(c2)C(=O)N([C@@H](C)CO)C[C@H](C)[C@@H](CN(C)S(=O)(=O)c2ccc(Cl)cc2)OCCCC[C@@H](C)O3)cc1 | 5.0 | -79.8 | -0.5 | 106.7* | 108.7* | 112.1* | 0.7 | 18.2
SMILES | IDH1 mut inh | Pf Dd2 inh | GASC1 inh | T cruzi growth-1 | T cruzi growth-2 | T cruzi growth-3 | NIH3T3 tox | NIH3T3 tox 2
CN(C)CC(=O)N1CCCCN2[C@H](CO)[C@H](c3ccc(/C=C/c4ccccc4)cc3)[C@@H]2C1 | . | -2.2 | -1.2 | 100.6* | 111.8* | 110.1* | 89.0* | 104.3*
CCC(=O)N1CC2(C1)CN(Cc1ccc(Cl)cc1)[C@H](CO)c1[nH]c3cc(OC)ccc3c12 | . | ? | -0.7 | . | . | . | . | .
O=C(C[C@@H]1CC[C@H]2[C@@H](COC[C@H](O)CN2C(=O)Nc2cccc(Cl)c2)O1)NCc1ccccc1F | . | 24.2 | -0.7 | 119.3* | 60.6 | -20.1 | 3.9 | 23.8
Cc1ccccc1S(=O)(=O)N1[C@H](C#N)[C@H](c2ccc(C#CC3CCCCC3)cc2)[C@@H]1CO | . | -44.4 | -1.8 | 83.7 | . | . | . | .
O=C(C[C@H]1CC[C@H]2[C@@H](COC[C@@H](O)CN2Cc2cccc(-c3ccncc3)c2)O1)N1CCCCC1 | . | -17.8 | -0.7 | 109.3* | 59.0 | -12.6 | -23.1 | -4.9
O=C(NO)c1cccc(C(=O)N/N=C/c2ccccc2)c1 | -0.1 | . | . | . | . | . | . | .
N#C[C@@H]1[C@H](c2ccc(C#Cc3cccc(F)c3)cc2)[C@@H](CO)N1C(=O)C1CCC1 | . | -42.8 | -2.5 | 106.6* | 102.7* | 107.9* | -7.1 | 79.8*
C/C=C/c1ccc2c(c1)O[C@@H](CN(C)S(=O)(=O)c1ccccc1OC)[C@H](C)CN([C@@H](C)CO)S2(=O)=O | -0.4 | -70.1 | -0.4 | 115.6* | 106.9* | 73.9 | 44.1* | 56.2*

High-throughput results deposited in PubChem by Broad Institute.
